According to article PMC12065538 (Drug Design, Development and Therapy, 2025):
Read-outs that look alike come from different tables or passages of the source.

Assays:
plasma protein = conditions: regardless of concentration; ref prescribing information; cited from earlier work
[1] = Observed plasma concentrations of venetoclax concomitant with voriconazole; assay type: in vivo; conditions: human, oral, 100 mg
Procedure, shortened: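 Adults with hematologic malignancies received test compound 100 mg orally once daily plus an azole antifungal (400 mg bid day 1, then 200 mg bid; or 200 mg bid continued). Intensive set: EDTA blood 0–1 h predose and 2–24 h post-dose on day 5–11. Validation set: troughs 0–1 h predose, day 2–22. Plasma measured by LC-MS/MS in MRM mode with deuterated internal standards; calibration range 0.05–10.0 μg/mL.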

[2] = cited from earlier work
[3] = venetoclax 100 mg with posaconazole

Q: Which “fu (unbound fraction in plasma)” value (plasma protein) does the source give for `CC1(C)CCC(CN2CCN(c3ccc(C(=O)NS(=O)(=O)c4ccc(NCC5CCOCC5)c([N+](=O)[O-])c4)c(Oc4cnc5[nH]ccc5c4)c3)CC2)=C(c2ccc(Cl)cc2)C1` [venetoclax] here?
A: < 0.01

Q: And the AUC [1]?
A: 52.4 µg·h/mL

Q: What about the “reduction of apparent oral clearance (CL/F) by CYP3A inhibitors” value ([2]; PopPK studies, various patient populations and healthy subjects) of the same compound?
A: 82–86%

Q: What about the CL/F ([2]; co-administered with posaconazole, patients with AML) of the same compound?
A: 1.1 to 1.4 L/h

Q: And the AUC24h ([2]; observed, venetoclax 70 mg with posaconazole, day 12, CV 54%)?
A: 49.1 ± 26.5 µg·h/mL

Q: What about the CL/F ([2]; other PopPK models with strong CYP3A inhibitors as covariates) of the same compound?
A: 2.2 to 3.6 L/h

Q: What about the AUC24h ([2]; venetoclax 50 mg with posaconazole) of the same compound?
A: 47.2 ± 27.4 µg·h/mL

Q: And the “accumulation ratio (AUC24h day 14 to day 7)” value ([2]; venetoclax 70 mg with posaconazole 300 mg qd, range 1.0–2.9)?
A: 1.3

Q: And the AUC24h [2, 3]?
A: 76.2 ± 13.7 µg·h/mL

Q: And the “average AUC higher than venetoclax (400 mg) with caspofungin” value [2, 3]?
A: 103%

Q: What about the AUC24h ([2]; venetoclax 400 mg administered alone) of the same compound?
A: 32.8 ± 16.9 µg·h/mL

Q: And the “accumulation ratio (AUC24h day 14 to day 7)” value ([2]; venetoclax 400 mg alone, range 0.5–2.1)?
A: 1.0

Q: What about the CL/F ([2]; venetoclax alone) of the same compound?
A: 15.0 to 19.5 L/h

Q: And the “AUC increase versus venetoclax (400 mg) with caspofungin” value ([2]; venetoclax with voriconazole)?
A: 77%

Q: And the “increase of AUC” value ([2]; with posaconazole)?
A: 8.8 fold

Q: What about the “increase of Cmax” value ([2]; with posaconazole) of the same compound?
A: 7.1 fold
